The source of these data is article PMC3714013 (Chemistry & biology, 2013).

Like-named read-outs stand apart in the source and are kept apart here. Positions of bridges follow the written chain, without caps; N, C: chain ends. No end group written: not given here.

Assay [1] relates to Adult male Wistar rats. Description: AgRP-induced weight gain in free-feeding rats, ICV injection. It is filed as in vivo, rat. An outline of the steps:
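Adult male Wistar rats, housed individually on a 12-12h light:dark cycle with chow. Third-ventricle cannula implanted under isoflurane, recovery ≥7 days, placement verified by a plasma glucose rise after ICV 5-thio-D-glucose. ICV pre-treatment with vehicle or test peptide, then 1 h later AgRP (0.01 nmol) or vehicle; n=8–10/group. Body weight gain followed over 5 days.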

Assay [2] addresses T1, MC1R (Homo sapiens, UniProt Q01726). The conditions noted are these: cited from earlier work.
Assay [3] concerns the target T1, MC1R. Description: Competitive. The class given is binding. An outline of the steps: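 Intact HEK 293T cells were transiently transfected with a human MC1R construct (calcium phosphate), harvested after 20 h and plated at 10,000–70,000 cells/well in binding buffer. Eu-NDP-MSH ([…]) plus 3-fold dilutions of test peptide (9.0×10−6M to 4.6×10−10M) were incubated for 2 h at 37°C. Read-out was time-resolved fluorescence. Tracer Kd came from saturation binding. Three independent experiments, in duplicate.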

In assay [4] the target is human MC4R (Homo sapiens, UniProt P32245). Description: Competitive. It is filed as binding. An outline of the steps: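 Intact HEK293T cells transiently transfected (calcium phosphate) with human MC4R, harvested 20 h later, in L*R binding buffer at 10,000–70,000 cells/well. […] Washed, DELFIA enhancement, time-resolved fluorescence. Three independent experiments in duplicate.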
Chain of human MC4R (P32245 whole entry): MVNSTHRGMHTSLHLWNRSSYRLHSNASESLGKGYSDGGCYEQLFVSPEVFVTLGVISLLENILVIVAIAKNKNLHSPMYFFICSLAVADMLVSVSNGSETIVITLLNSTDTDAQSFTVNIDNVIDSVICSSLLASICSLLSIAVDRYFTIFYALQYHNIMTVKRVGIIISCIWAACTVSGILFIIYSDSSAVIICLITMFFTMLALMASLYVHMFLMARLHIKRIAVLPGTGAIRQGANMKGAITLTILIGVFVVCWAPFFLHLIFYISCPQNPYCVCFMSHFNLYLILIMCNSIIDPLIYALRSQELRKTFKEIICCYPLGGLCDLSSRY

In assay [5] the test system is Melan-a cells (MC1R activation). The settings on record: ref Candille et al., 2007; cited from earlier work.
Assay [6] has as its target T1, MC1R. The settings on record: read-out: MC1R Ki; ref Kiefer et al., 1998; cited from earlier work.

T1 sequence (Q01726 whole entry): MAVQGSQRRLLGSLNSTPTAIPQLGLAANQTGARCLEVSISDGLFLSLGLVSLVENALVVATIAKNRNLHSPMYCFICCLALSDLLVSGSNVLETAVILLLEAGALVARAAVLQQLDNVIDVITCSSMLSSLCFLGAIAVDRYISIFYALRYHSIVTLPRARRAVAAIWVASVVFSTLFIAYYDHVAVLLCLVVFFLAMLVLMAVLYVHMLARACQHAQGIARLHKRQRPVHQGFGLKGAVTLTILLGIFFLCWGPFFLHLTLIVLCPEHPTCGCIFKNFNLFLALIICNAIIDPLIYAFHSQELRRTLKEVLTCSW

With “Agouti-related protein (SPRRCVRLHESCLGQQVPCCDPCATCYCRFFNAFCYCRKLGTATNLCSRT; UniProt P56473 82-131, looked up) [AgRP]”, in assay [1] (ICV 0.01 nmol (submaximal dose)), the “effect on body weight (energy balance response)” value is “increased weight gain”. Moreover, the “effect on food intake in the first 24 hours” value in assay [1] (ICV 0.01 nmol, data not shown) is given as “no detectable effect on food intake”.

Asip (from UniProt P42127): the Ki in assay [2] was 2.6 nM. As to “GIINTLQKYYCRVRGGRSAVLSSLPKEEQIGKSSTRGRKCSRRKK-NH2 (disulfide 11-40) [CysT-V]”, the Ki in assay [3] came to 243 nM; in assay [4], 206 nM. Take “GIINTLQKYYSRVRGGRSAV-NH2 [N-term Truncate]”: the Ki in assay [3] was above 5000 nM. As for “GIINTLQKYYSRVRGGRSAVLSSLPKEEQIGKSSTRGRKSSRRKK-NH2 [Cys->Ser]”, the Ki in assay [3] was found to be 297 nM; in assay [4] it was 436 nM. On to canine β-defensin 103 [CBD103], for which, in assay [5], the “effect on cAMP levels in Melan-a cells” value was “neither CBD103 ([Candille et al., 2007]) nor HBD3 (Figure S1A) stimulate or reduce cAMP levels”.

B1: RFF→AFF mutation in Asip: Asip mutant with RFF motif changed to AFF, literature value (protein)
chain: HLALEETLGDDRSLRSNSSMNSLDFSSVSIVALNKKSKKISRKEAEKRKRSSKKKASMKKVARPPPPSPCVATRDSCKPPAPACCDPCASCQCAFFGSACTCRVLNPNC
Turning to B1, the Ki in assay [6] was above 1900 nM.

The Ki is the dissociation constant of the complex between target and ligand, obtained from inhibition or displacement.
